In PMC10515597 (ACS Omega, 2023):
Where a SMILES comes first, the peptide text is derived from it. Bridges are numbered along the chain shown (N, C = ends). Roman numbers before positions name the chains, in order. The star is where a group is joined. X2 = O=C(N=C(NCc1ccc(C(=O)*)cc1)Nc1ccc(Br)cc1)c1ccccc1

Tests used:
[1] = system: L. amazonensis intracellular amastigotes; test: Antiamastigote activity in infected macrophages; type: cell-based, Leishmania amazonensis; settings: 24 h; for IC50: Leishmania amazonensis, Macrophage, read-out: IC50 amastigote
Summary of the method: (§1)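 Swiss mouse peritoneal macrophages (3 × 10⁵ cells mL⁻¹, complete RPMI-1640) adhered on coverslips for 4 h at 37 °C, 5% CO₂. They were infected 18 h with stationary-phase L. amazonensis promastigotes (MPRO/BR/1972/M1841-LV-79) at 10:1 and washed. Test compound (0.02–10 μM) was added for 24 h. Giemsa-stained cells were counted for infection index (% infected cells × parasites per infected cell). IC50 by nonlinear regression. Duplicates, three independent experiments.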

[2] = system: L. amazonensis promastigotes; test: Antipromastigote assay, viable promastigotes counted with trypan blue; type: cell-based; settings: Leishmania amazonensis, 72 h, read-out: IC50 promastigote
Summary of the method: (§2)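 Promastigotes were grown at 28 °C to mid-log phase: L. amazonensis (MPRO/BR/1972/M1841-LV-79) in LIT medium, L. mexicana (MNYC/BZ/62/M379) in Schneider's medium with 10% heat-inactivated FBS. Exponential-phase cells were plated at 1 × 10⁷ mL⁻¹ with test compound 1.28–100 μM. After 72 h, viable promastigotes were counted by trypan blue in a Neubauer chamber. Duplicates, three independent experiments.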

[3] = system: L. mexicana intracellular amastigotes; test: Antiamastigote activity in infected macrophages; type: cell-based; settings: Leishmania mexicana, Macrophage, 48 h, read-out: IC50 amastigote
Summary of the method: as §1, with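 “8” for “18”, “mexicana” for “amazonensis”, “(MNYC/BZ/62/M379)” for “(MPRO/BR/1972/M1841-LV-79)”, “48” for “24”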

[4] = system: L. mexicana promastigotes; test: Antipromastigote assay, viable promastigotes counted with trypan blue; type: cell-based; settings: Leishmania mexicana, read-out: IC50 promastigote
Summary of the method: as §2

[5] = system: Leishmania amazonensis amastigotes; settings: read-out: IC50-ama; L. amazonensis amastigotes ref 28; cited from earlier work
[6] = Cytotoxic activity, MTT colorimetric method; type: cell-based, Swiss mice; settings: Swiss, mouse, murine peritoneal macrophages

Compound | infection rate, fold lower than untreated cells and Amph B ([1]; L. amazonensis, at the tested concentrations (10 and 5 μM)) | IC50 [1] [µM] | IC50 [2] [µM] | IC50 [3] [µM] | IC50 [4] [µM] | IC50 [5] [µM] | CC50 [6] [µM]
CC(C)C[C@H](NC(=O)[C@H](Cc1c[nH]cn1)NC(=O)[C@H](Cc1ccc(O)cc1)NC(=O)[C@H](CCCNC(=N)N)NC(=O)[C@H](Cc1ccc(O)cc1)NC(=O)[C@H](CCCCN)NC(=O)[C@@H](N)CCCCN)C(=O)N[C@@H](CCCCN)C(=O)N1CCC[C@H]1C(=O)N[C@@H](Cc1ccccc1)C(=O)NCCCC[C@H](NC(=O)[C@H](Cc1ccccc1)NC(=O)[C@@H]1CCCN1C(=O)[C@H](CCCCN)NC(=O)[C@H](CC(C)C)NC(=O)[C@H](Cc1c[nH]cn1)NC(=O)[C@H](Cc1ccc(O)cc1)NC(=O)[C@H](CCCNC(=N)N)NC(=O)[C@H](Cc1ccc(O)cc1)NC(=O)[C@H](CCCCN)NC(=O)[C@H](CCCCN)NC(=O)c1ccc(CNC(=NC(=O)c2ccccc2)Nc2ccc(Br)cc2)cc1)C(N)=O [(GVL1)-p-Bt] (I: X2-KKYRYHLKPFK-NH2 / II: H-KKYRYHLKPF; amide I:11-II:C) | 3–4 fold |  |  |  |  |  | 
O=C(O)c1ccc(CN/C(=N/C(=O)c2ccccc2)Nc2ccc(Br)cc2)cc1 [GVL1, (Z)-4-((2-benzoyl-3-(4-bromophenyl)guanidino)methyl) benzoic acid] |  | 8.9 ± 1.41 | 34.4 ± 0.1 | 7.5 ± 3.53 | 51.8 ± 0.1 |  | 
C[C@@H]1[C@H](O)[C@@H](C)/C=C/C=C/C=C/C=C/C=C/C=C/C=C/[C@H](O[C@@H]2O[C@H](C)[C@@H](O)[C@H](N)[C@@H]2O)C[C@@H]2O[C@](O)(C[C@@H](O)C[C@@H](O)[C@H](O)CC[C@@H](O)C[C@@H](O)CC(=O)O[C@H]1C)C[C@H](O)[C@H]2C(=O)O [Amph B, amphotericin B] |  | 0.63 ± 0.02 | 0.7 ± 0.2 | 0.73 ± 0.2 | 0.45 ± 1.2 | 4.9 | 
O=C(NC(=Nc1ccc(Br)cc1)NCc1ccccc1)c1ccccc1 [LQOF-G2, N-benzoyl-N′-benzyl-N″(4-bromophenyl)guanidine] |  | 5.6 ± 2.5 | 19.6 ± 0.2 |  |  | 5.6 | 737.9 ± 1.4
